# From publication PMC5108244 (ACS Infectious Diseases, 2016)
# Columns and labels:
# [1] = test system: T. brucei brucei TREU667 strain; test: Late-stage T. brucei infection model in mice; format: in vivo; settings: mice n = 5, orally 25 mg/kg qd for 10 days, monitored 90 days
# Outline: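 Female Swiss Webster mice (6–8 weeks, n = 5/group) infected ip on day 0 with 1 × 10^4 donor-mouse parasites in IMDM. From day 7, oral dosing for 10 days in DMSO/EtOH/Tween-80/saline: test compound 50 mg/kg bid, benzoxaborole control 25 mg/kg qd, vehicle bid. Diminazene control: single ip dose of 10 mg/kg on day 7. Tail blood checked microscopically at least twice weekly to day 30, then weekly to day 90. Parasitemic mice euthanized.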
# [2] = test system: T. brucei rhodesiense STIB900 strain; test: Early-stage T. brucei infection model in mice; format: in vivo
# Outline: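 Female Swiss Webster mice (6–8 weeks, n = 4/group) infected ip on day 0 with 1 × 10^4 fresh-culture bloodstream-form parasites diluted in IMDM. Oral dosing twice daily, days 2–5 (eight doses), in 5% DMSO, 7% EtOH, 3% Tween-80 in saline; vehicle group in parallel; benzoxaborole reference as positive control. Parasitemia checked microscopically in tail blood through day 60.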
structure (smiles),measurement,setting,value
"CC1(C)OB(O)c2cc(NC(=O)c3ccc(F)cc3C(F)(F)F)ccc21 [compound 14, 4-fluoro-N-(1-hydroxy-3,3-dimethyl-2,1-benzoxaborol-6-yl)-2-(trifluoromethyl)benzamide]",mice free of infection at the end of the experiment,[1],all survived and were free of infection
same,cures as of day 60,"[2]; mice n = 4, 1 mg/kg po bid for 4 days",0/4
same,cures as of day 60,"[2]; mice n = 4, 5 mg/kg po bid for 4 days",1/4
same,cures as of day 60,"[2]; mice n = 4, 10 mg/kg po bid for 4 days",4/4
